CHRM5 PAM = potentiates acetylcholine response at human M5 receptor. CHO-K1 hM5, Fluo-8 calcium, ACh EC20 PAM; 0% = ACh EC20, 100% = ACh EC100. P08912. AID 624038. actives 0.3% (n = 360,000). activation, % at 3 µM;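 active means activation above the run cutoff, the mean activation of all test compounds plus 3 SD, cut at about 18% in these data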
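system = human M5 receptor in CHO-K1 cells | reagent = EC20 acetylcholine as agonist stimulus | compound dosing = single-point, 3 µM nominal | incubation = Fluo-8 loading 80 min at 37 °C plus 30 min room temperature | detection = Fluo-8 calcium dye fluorescence, kinetic read | benchmarks = low control EC20 acetylcholine (0%), high control EC100 acetylcholine (100%)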
M4 ag = CHRM4 agonism in calcium assay | P08173 | CHO-K1 hM4/Gqi5, Fluo-8 calcium fluorescence; vehicle 0%, full acetylcholine response 100% | activation, % at 3 µM | actives 0.14% (n = 360,000);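 active means activation above the run mean over all test wells plus 3 SD, cut at about 32% in these data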;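 further: peak over basal fluorescence ratio per well then scaled between controls; 0% = DMSO wells and 100% = acetylcholine at EC100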
Target sequence (P08173 whole entry, looked up): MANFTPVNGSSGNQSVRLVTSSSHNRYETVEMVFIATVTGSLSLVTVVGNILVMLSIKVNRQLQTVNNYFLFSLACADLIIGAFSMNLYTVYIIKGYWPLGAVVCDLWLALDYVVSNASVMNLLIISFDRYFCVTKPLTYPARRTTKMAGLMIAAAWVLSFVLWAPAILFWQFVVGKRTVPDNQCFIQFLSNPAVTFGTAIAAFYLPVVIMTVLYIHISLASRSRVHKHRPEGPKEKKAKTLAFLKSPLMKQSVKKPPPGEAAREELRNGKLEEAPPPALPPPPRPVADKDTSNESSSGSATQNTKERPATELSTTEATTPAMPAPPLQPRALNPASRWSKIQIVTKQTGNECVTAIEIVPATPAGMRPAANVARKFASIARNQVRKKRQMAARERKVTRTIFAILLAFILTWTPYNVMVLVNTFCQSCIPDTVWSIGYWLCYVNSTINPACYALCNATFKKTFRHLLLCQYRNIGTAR
CHRM4 PAM = potentiates acetylcholine response at human M4 receptor. CHO-K1 hM4/Gqi5, Fluo-8 calcium fluorescence, ACh EC20; 0% = ACh EC20, 100% = maximal ACh. activation, % at 3 µM. actives 0.4% (n = 360,000). AID 624126;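 active means activation above its plate's cutoff, the mean activation of sample wells plus 3 SD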
M4 antag = blocks acetylcholine activation of human M4 receptor; inhibition, % at 3 µM; actives 0.73% (n = 360,000); CHO-hM4 cells, ACh EC80, Fluo-8 calcium fluorescence; AID 624125;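 active means inhibition above its plate's cutoff, the mean inhibition of sample wells plus 3 SD, cut at about 27% in these data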;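 further: 0% = acetylcholine EC80 with DMSO and 100% = DMSO without agonist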
CHRM5 agonist = agonists of human muscarinic M5 receptor (CHRM5); P08912; CHO-K1 hM5 cells, Fluo-8 calcium fluorescence; 0% DMSO wells, 100% maximal acetylcholine response; activation, % at 3 µM; actives 0.19% (n = 360,000);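 active means activation above the run's mean over test compounds plus 3 SD, cut at about 23% in these data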;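 further: signal is peak over basal fluorescence ratio across the kinetic read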
M5 antag = blocks acetylcholine activation of human M5 receptor. P08912. CHO-hM5 cells, Fluo-8 calcium fluorescence, ACh EC80. inhibition, % at 3 µM. actives 0.59% (n = 360,000). AID 624040;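 active means inhibition above a per-plate cutoff, the mean of that plate's test compounds plus 3 SD, cut at about 27% in these data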;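 further: 0% = acetylcholine EC80 with DMSO and 100% = DMSO without agonist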
The depositor's hits bear a star; + = active, no number. This is a sample that favours compounds with a hit; in the whole collection about 1.8% have one here.

SMILES | CHRM5 PAM | M4 ag | CHRM4 PAM | M4 antag | CHRM5 agonist | M5 antag
CN(C)c1ccc(/C=C/C(=O)c2c(O)c3ccccc3oc2=O)cc1 | -11.1 | 6.0 | -12.9 | 6.4 | 25.6* | 18.2
Cc1ccnc(NC(=O)CCC(=O)N(CC(=O)NC(C)(C)C)c2ccc3c(c2)OCO3)c1 | -1.4 | 0.5 | 2.1 | 5.3 | -2.6 | 13.8
COc1ccccc1NC(=O)COC(=O)c1c(C)nn(-c2ccccc2)c1C | -31.5 | 17.3 | -0.9 | 5.8 | -0.1 | 17.0
CCN1C(=O)[C@H]2[C@@H](c3ccc(-c4ccccc4)cc3)N3CCCC[C@@]3(C(=O)OC)[C@H]2C1=O | 6.3 | 13.8 | 24.2* | -5.9 | 4.9 | 2.9
COc1ccc(C(=O)NCCC(=O)N2CCC3(CC2)NCCc2[nH]cnc23)cc1 | 1.5 | 0.1 | 5.9 | -2.1 | -1.6 | 6.2
CCOc1ccc(NC(=O)C2CCC(C)(C(=O)O)C2(C)C)cc1 (stereo unspecified) | -4.0 | 0.5 | 2.4 | 2.1 | 0.3 | 1.8
CC(C)[N+](C)(C)CC#CC(O)(c1ccccc1)c1ccccc1 | -32.1 | 0.9 | -59.5 | 99.3* | -18.4 | 99.8*
CCCCN1C(=O)C(=O)N(CC(=O)Nc2ccccc2C(C)=O)C1=O | 7.3 | 0.1 | 4.2 | 3.1 | 0.2 | 5.1
CC(C)N(C(=O)C(=O)c1cccn1-c1ccccc1C#N)C(C)C | 15.7 | 1.2 | 17.4* | 1.1 | -1.9 | -14.0
O=C(Nc1nc(-c2ccccc2)cs1)c1ccc(N2CCOCC2)c([N+](=O)[O-])c1 | -17.6 | 22.2 | -34.6 | 43.6* | 11.2 | 30.1*
COc1ccc(CCn2c(C3CCCCC3)nc3c(c(=O)c4ccccc4n3C)c2=O)cc1 | -8.1 | 45.1* | -13.8 | 1.1 | 9.6 | 8.2
C[C@@H]1CN([C@H](C)CO)C(=O)c2cc(Br)cnc2O[C@H]1CN(C)C(=O)Cc1ccccc1 | 2.5 | 1.5 | 2.6 | -2.6 | 0.6 | -7.8
CCn1nnnc1SCC(=O)Nc1ccc(OCc2ccccc2)cc1 | 33.5* | 2.1 | 27.1* | -6.8 | -4.1 | -12.3
Cc1ccc(S(=O)(=O)N2CCC(=O)N([C@H](COCc3ccc(C(F)(F)F)cc3)C(C)C)CC2)cc1 | -11.7 | 2.8 | -7.6 | 6.9 | 0.6 | 6.3
CC(C)Cc1nnc(NS(=O)(=O)c2ccc(Cl)cc2)s1 | -1.5 | 0.7 | 15.8* | -19.4 | -1.1 | -0.9
CC(=O)c1cccc2c(O)c(C3=Nc4ccccc4C3=O)[nH]c12 | 8.8 | 1.8 | 25.4* | 11.0 | -2.2 | -8.0
Cc1cccc2sc(N(CCCN(C)C)C(=O)c3nc4ccccc4s3)nc12 | -3.7 | 2.1 | 0.2 | -7.9 | -2.3 | -8.0
COCCN1Cc2cccc(C(=O)Nc3c(C)cc(C)cc3C)c2C1=O | 37.4* | 1.3 | 12.2 | -1.2 | 22.0 | -4.1
O=C(CSc1nc(-c2ccco2)cc(C(F)(F)F)n1)NCCN1CCOCC1 | 4.4 | 0.3 | -1.4 | -0.5 | 2.1 | -6.5
CCC(=O)OCCNc1cc(Sc2nc3ccccc3[nH]2)c2nonc2c1[N+](=O)[O-] | -7.2 | 2.5 | -10.4 | 54.2* | -2.2 | 21.6
c1ccc(-c2cn(-c3ccccc3)c3[n+]2CCS3)cc1 | -4.8 | -0.4 | -16.4 | 18.2 | -5.0 | 8.2
CCc1ccc(NC(=O)CSc2nc(N)c(NC(=O)c3ccc(F)c(F)c3)c(=O)[nH]2)cc1 | 4.5 | 2.3 | 3.8 | 6.8 | -2.1 | -3.6
Cn1nnc2cc(C(=O)NC3CC3)ccc21 | 40.0* | -0.1 | 9.8 | 10.8 | 0.3 | 8.5
Cc1ccc(N2C(=O)CS(=O)C(c3ccccc3)C2=O)cc1C (stereo unspecified) | -8.9 | 19.6 | 2.8 | 3.4 | -2.4 | 28.3*
CCCn1c(SCC(=O)N2CCCC(C)C2)nnc1-c1ccccn1 (stereo unspecified) | 4.7 | 0.4 | -0.4 | -0.9 | -0.9 | 3.0
SMILES | CHRM5 PAM | M4 ag | CHRM4 PAM | M4 antag | CHRM5 agonist | M5 antag
CC(C)(C)c1ccc(OCCC(=O)Nc2cccc(S(=O)(=O)N3CCCCC3)c2)cc1 | -11.9 | -0.5 | -8.9 | 2.9 | -1.0 | 13.3
Cn1c(C(=O)NC2CC2)cc2c(=O)n(C)c3ccccc3c21 | -4.1 | 25.1 | 30.6* | 4.7 | 1.4 | 0.7
c1ccc(N2OCC3Cn4c(nc5ccccc54)C32)cc1 (stereo unspecified) | 6.2 | 2.2 | 24.4* | -0.7 | 4.3 | -13.3
CCCCN1C(N)=NC[C@@H]1Cc1ccc(O)cc1 | -5.3 | -0.2 | 5.3 | 9.7 | -3.0 | 9.3
CC(C)(C)S(=O)(=O)c1cnc(N2CCCCC2)nc1N | -2.1 | 0.4 | -18.5 | 5.0 | -2.7 | 6.1
Cn1c(=O)c2[nH]c(-c3ccc(S(=O)(=O)O)cc3)nc2n(C)c1=O | -20.1 | 0.8 | -4.1 | -0.8 | 67.9* | -0.8
CCOC(=O)C(Cc1ccnc2ccccc12)=NO | -4.8 | 6.5 | -1.2 | 1.9 | -3.5 | 19.4
CCOC(=O)CC(NC(=O)c1ccc(C)cc1)c1ccc(OC)cc1 (stereo unspecified) | 3.4 | 1.3 | 0.1 | -2.5 | 3.0 | 7.3
O=C(NC1CCCN(Cc2ccccc2F)C1)c1cccs1 (stereo unspecified) | -1.7 | 2.3 | -3.4 | -2.3 | -3.6 | -6.2
Oc1ccc2sc(-c3ccccc3O)c(-c3ccc(OCCN4CCCCC4)cc3)c2c1 | -8.4 | 61.4* | -13.1 | 43.2* | 6.7 | 18.0
COc1ccc(S(=O)(=O)N2CCC(C(=O)N[C@@H](C)C(=O)NC3CCCC3)CC2)cc1 | 32.1* | 0.5 | 2.4 | -0.1 | 1.6 | 19.0
Cc1cc(C)c2cc(C#N)c(NCCNC(=O)c3cccnc3)nc2c1 | -4.2 | 5.0 | 2.8 | -3.1 | -0.7 | 7.7
CCc1nonc1NC(=O)c1oc2cc(C)c(Cl)cc2c1C | 25.4* | 0.3 | 7.7 | -7.0 | -2.9 | -16.5
CSCc1nnc(NC(=O)c2ccc(S(=O)(=O)N(C)C)cc2)o1 | 18.6* | 1.5 | 13.6 | 4.3 | 0.0 | 12.7
CC(O/N=C/c1ccc(OC(F)F)cc1)C(=O)Nc1cccc(S(=O)(=O)N2CCOCC2)c1 (stereo unspecified) | -3.2 | 3.1 | -7.8 | 2.6 | -3.9 | -4.1
C=CCN(C(=O)CNS(=O)(=O)c1ccccc1)C(C(=O)NCCOC)c1cccnc1 (stereo unspecified) | 6.1 | 0.5 | 0.2 | 4.7 | -1.8 | 0.1
CCn1cc(C=O)c2cc(S(=O)(=O)N3CCOCC3)ccc21 | 3.5 | 1.5 | -1.4 | 26.4* | 0.4 | 5.8
